Here are results for 33 molecules from ChEMBL document CHEMBL2202977, “Optimization and structure-activity relationships of a series of potent inhibitors of methicillin-resistant Staphylococcus aureus (MRSA) pyruvate kinase as novel antimicrobial agents” (Bioorg Med Chem, 2012).

Broadly, the IC50 is the midpoint of a concentration-inhibition curve. As a reminder, the inhibition is the drop in the measured response relative to a control, in per cent.

In brackets after ≈: the same amount, converted by molar mass. A value given as a limit tells only on which side of the number the result lay.

One test concerns Staphylococcus aureus. Nature of the test: Antimicrobial activity against Staphylococcus aureus RN4220 after 24 hrs broth microdilution method. Type of test: functional. An outline of the steps: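 MIC taken as the minimum concentration giving >98% growth inhibition of the named S. aureus strain (RN4220, ATCC 25923 or ATCC 29213). Values are single determinations or averages of n determinations. Vancomycin was run as control.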
(Broth dilution looks for growth in wells or tubes with falling amounts of substance.)

The target in another test is T1, Pyruvate kinase (Staphylococcus aureus (strain MRSA252), UniProt Q6GG09).
T1 sequence (Q6GG09 whole entry): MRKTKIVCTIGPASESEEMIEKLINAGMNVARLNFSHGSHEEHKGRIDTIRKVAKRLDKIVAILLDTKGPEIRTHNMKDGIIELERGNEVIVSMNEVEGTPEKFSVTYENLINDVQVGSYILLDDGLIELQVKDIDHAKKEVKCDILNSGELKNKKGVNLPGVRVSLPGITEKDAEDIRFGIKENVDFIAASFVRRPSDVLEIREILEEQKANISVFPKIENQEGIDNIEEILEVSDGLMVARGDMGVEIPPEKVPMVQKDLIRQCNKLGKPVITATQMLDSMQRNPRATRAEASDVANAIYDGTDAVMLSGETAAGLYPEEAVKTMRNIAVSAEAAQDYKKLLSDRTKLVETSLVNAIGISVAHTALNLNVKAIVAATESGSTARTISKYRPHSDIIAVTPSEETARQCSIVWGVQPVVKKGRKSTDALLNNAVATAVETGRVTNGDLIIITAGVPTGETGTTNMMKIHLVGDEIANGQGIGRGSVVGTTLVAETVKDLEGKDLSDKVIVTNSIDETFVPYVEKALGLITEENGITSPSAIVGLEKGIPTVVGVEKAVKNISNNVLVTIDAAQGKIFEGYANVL
Nature of the test: Inhibition of methicillin-resistant Staphylococcus aureus 252 pyruvate kinase by LDH assay. Also on record: species or system Staphylococcus aureus subsp. aureus MRSA252. An outline of the steps: (§1)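 MRSA pyruvate kinase activity was measured by a previously described procedure. IC50 was calculated from triplicate 15-point titrations, or averaged over n such determinations. Where no IC50 was obtained, the value is % inhibition at the highest concentration tested.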

For test [1], the target named is Pyruvate kinase PKLR (Homo sapiens) (UniProt P30613). Nature of the test: Inhibition of human pyruvate kinase L at 10 uM by LDH assay. An outline of the steps:
(§2)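 Selected compounds were tested against mammalian PK isoforms M1, M2, R and L at the highest concentration, 10 µM. Results are given as percent inhibition.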

The target of test [2] is Pyruvate kinase PKM (Homo sapiens) (UniProt P14618). Nature of the test: Inhibition of human pyruvate kinase M2 at 10 uM by LDH assay. The method in brief: as §2
Chain of Pyruvate kinase PKM (Homo sapiens) (P14618 2-531 limits assumed): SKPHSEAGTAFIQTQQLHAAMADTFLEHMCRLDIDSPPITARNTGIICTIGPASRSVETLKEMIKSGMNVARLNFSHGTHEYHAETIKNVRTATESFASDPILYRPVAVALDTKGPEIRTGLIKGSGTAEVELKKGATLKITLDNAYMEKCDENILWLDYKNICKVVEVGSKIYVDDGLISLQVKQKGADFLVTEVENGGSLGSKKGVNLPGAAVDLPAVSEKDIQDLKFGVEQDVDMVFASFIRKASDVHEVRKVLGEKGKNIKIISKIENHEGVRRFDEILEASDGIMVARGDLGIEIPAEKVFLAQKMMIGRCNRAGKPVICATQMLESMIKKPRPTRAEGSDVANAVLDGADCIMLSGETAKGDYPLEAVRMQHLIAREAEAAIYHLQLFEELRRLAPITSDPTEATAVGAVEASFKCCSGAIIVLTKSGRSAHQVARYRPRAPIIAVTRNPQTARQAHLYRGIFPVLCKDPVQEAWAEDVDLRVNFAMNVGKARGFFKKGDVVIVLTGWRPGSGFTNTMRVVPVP
For test [3], the target named is Pyruvate kinase PKLR (Homo sapiens) (UniProt P30613). Nature of the test: Inhibition of human pyruvate kinase R at 10 uM by LDH assay. An outline of the steps:
as §2

Test [4] has as its target Pyruvate kinase PKM (Homo sapiens) (UniProt P14618). Nature of the test: Inhibition of human pyruvate kinase M1 at 10 uM by LDH assay. An outline of the steps:
as §2

For test [5], the target named is T2, Pyruvate kinase (Staphylococcus aureus (strain MRSA252)) (UniProt Q6GG09).
T2 sequence (whole entry): T1 sequence (Q6GG09 whole entry)
Nature of the test: Inhibition of methicillin-resistant Staphylococcus aureus 252 pyruvate kinase at 10 uM by LDH assay. As to conditions: Staphylococcus aureus subsp. aureus MRSA252. The method in brief: as §1

Chain of Pyruvate kinase PKLR (Homo sapiens) (P30613 whole entry, looked up, canonical isoform): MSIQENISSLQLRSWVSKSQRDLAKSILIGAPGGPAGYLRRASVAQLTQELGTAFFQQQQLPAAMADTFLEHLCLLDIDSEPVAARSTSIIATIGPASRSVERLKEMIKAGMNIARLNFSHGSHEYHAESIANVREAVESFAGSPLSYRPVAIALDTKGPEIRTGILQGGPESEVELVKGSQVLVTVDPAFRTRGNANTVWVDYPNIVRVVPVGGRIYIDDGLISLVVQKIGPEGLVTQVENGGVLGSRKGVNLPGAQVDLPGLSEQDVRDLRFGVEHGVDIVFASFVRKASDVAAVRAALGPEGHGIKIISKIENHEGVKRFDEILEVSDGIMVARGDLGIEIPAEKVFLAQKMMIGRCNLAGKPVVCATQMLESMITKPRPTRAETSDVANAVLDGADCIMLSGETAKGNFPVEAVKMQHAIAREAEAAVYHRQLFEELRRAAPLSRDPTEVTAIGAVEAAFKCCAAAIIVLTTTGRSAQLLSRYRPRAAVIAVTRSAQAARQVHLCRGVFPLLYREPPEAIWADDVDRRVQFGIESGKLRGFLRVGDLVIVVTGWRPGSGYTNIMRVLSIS

As to `CC(=NNC(=O)c1cc(Br)ccc1O)c1nc2ccccc2s1`, the “MIC>98” value in the test on Staphylococcus aureus was >78 µg/mL. Also, half-maximal inhibition against Pyruvate kinase (IC50) required 224 nM.

For `C/C(=N\NC(=O)c1cc(I)ccc1O)c1cc2ccccc2[nH]1`, the inhibition in test [1] is -1.6%; in test [2], -1.3%; in test [3], 0.9%; in test [4], 0%; in test [5], 97%. Moreover, in the test on Staphylococcus aureus, the “MIC>98” value is >84 µg/mL. This molecule gave an IC50 against Pyruvate kinase of 151 nM.

With `COc1ccc2c(c1)cc(C(C)=NNC(=O)c1cc(Br)ccc1O)n2C` (mixture of isomers), the inhibition was 2.8% in test [1], 5.5% in test [3], -2.8% in test [4] and 71.3% in test [5]. Also, the “MIC>98” value against Staphylococcus aureus worked out at 10.4 µg/mL. Besides, the midpoint of inhibition against Pyruvate kinase, the IC50, lay at 794 nM.

Regarding `COc1ccc2[nH]c(/C(C)=N/NC(=O)c3cc(Br)ccc3O)cc2c1`, the inhibition in test [1] was determined as 3.9%; in test [2], 2.2%; in test [3], 5.2%; in test [4] it was 7.2%; in test [5], 89.3%. Further, in the test with Staphylococcus aureus, the “MIC>98” value was >80 µg/mL. Further, the IC50 on Pyruvate kinase turned out to be 178 nM.

For `C/C(=N\NC(=O)c1ccccn1)c1cc2ccccc2[nH]1`, the inhibition in test [5] was 15%. Further, in the test with Staphylococcus aureus, the “MIC>98” value is >139 µg/mL.

With `C/C(=N\NC(=O)c1ccccc1)c1cc2ccccc2[nH]1`, the inhibition in test [5] was found to be 28%. Further, the “MIC>98” value against Staphylococcus aureus was >139 µg/mL.

For the molecule `CC(=NNC(=O)c1cc(Br)ccc1O)c1cc2c(F)c(F)ccc2n1C` (mixture of isomers), the “MIC>98” value against Staphylococcus aureus was 2 µg/mL. Half-maximal inhibition against Pyruvate kinase (IC50) was put at 145 nM.

Regarding `C/C(=N\NC(=O)c1cc(Br)ccc1O)c1cc2ccccc2[nH]1`, the inhibition in test [1] was -6.9%; in test [2] it was 4.3%; in test [3], -8.7%; in test [4], 4.6%; in test [5], 98.1%. The “MIC>98” value against Staphylococcus aureus was >186 µg/mL. Moreover, on Pyruvate kinase, half-maximal inhibition (IC50) was put at 85 nM.

Take `CC(=NNC(=O)c1cc(Br)ccc1O)c1cc2cc(Cl)ccc2n1C` (mixture of isomers): the inhibition in test [1] turned out to be 5.7%; in test [2] it was 3.7%; in test [3], 6.9%; in test [4] it was 14.8%; in test [5] it was 92.3%. The “MIC>98” value against Staphylococcus aureus came to 1.3 µg/mL. The molecule also came in with an IC50 against Pyruvate kinase of 228 nM.

Consider `CC(=NNC(=O)c1cc(Br)ccc1O)c1cc2cc(F)ccc2n1C` (mixture of isomers), for which the inhibition in test [1] is -2.3%; in test [3] it was -2.9%; in test [4] it was -4.5%; in test [5], 96.1%. Further, the “MIC>98” value against Staphylococcus aureus worked out at 3.3 µg/mL. Besides, the IC50 against Pyruvate kinase came out at 165 nM.

Turning to `C/C(=N\NC(=O)c1cccc(Br)c1)c1cc2ccccc2[nH]1`, the “MIC>98” value in the test with Staphylococcus aureus was >178 µg/mL. The IC50 against Pyruvate kinase was 8150 nM.

On to `CCC(=NNC(=O)c1cc(Br)ccc1O)c1cc2ccccc2n1C` (mixture of isomers), for which the inhibition in test [1] is 2.7%; in test [2] it was -1.5%; in test [3], -1.9%; in test [4], -4.3%; in test [5], 99.1%. In addition, the MIC>98 with Staphylococcus aureus stood at 5 µg/mL. The molecule further yielded an IC50 against Pyruvate kinase of 461 nM.

Take `C/C(=N\NC(=O)c1cc(Br)cc(Br)c1O)c1cc2ccccc2[nH]1`: in the test on Staphylococcus aureus, the MIC>98 came out at 64 µg/mL (≈ 142 µM). For the same molecule, inhibition against Pyruvate kinase was half-maximal at 74 nM (IC50).

For the molecule `C/C(=N\NC(=O)c1cc(Br)ccc1O)c1cc2cc(Cl)ccc2[nH]1`, the inhibition stood at 0.1% in test [1]; 4.6% in test [2]; 2.4% in test [3]; 4.4% in test [4]; 80.1% in test [5]. For the same molecule, the “MIC>98” value against Staphylococcus aureus is >81 µg/mL. The same molecule displayed an IC50 against Pyruvate kinase of 52 nM.

Turning to `CC(=NNC(=O)c1cc(Br)ccc1O)c1cc2ccc(Br)cc2n1C` (mixture of isomers), the “MIC>98” value against Staphylococcus aureus was found to be 1 µg/mL. The concentration for half-maximal inhibition (IC50) against Pyruvate kinase was 17 nM.

As to `C/C(=N\NC(=O)c1ccc(Br)cc1O)c1cc2ccccc2[nH]1`, on Pyruvate kinase, the IC50 was found to be 1310 nM.

As to `C/C(=N\NC(=O)c1cc(Br)ccc1O)c1cc2c(F)c(F)ccc2[nH]1`, in the test on Staphylococcus aureus, the “MIC>98” value amounted to 41 µg/mL (≈ 100 µM). Also, the IC50 against Pyruvate kinase was found to be 24 nM.

For the molecule `CC(=NNC(=O)c1cc(Br)ccc1O)c1cc2cc(Br)ccc2n1C` (mixture of isomers), the inhibition turned out to be 9.2% in test [1], 11.9% in test [2], 14.2% in test [3] and 19.5% in test [4]. For the same molecule, the “MIC>98” value against Staphylococcus aureus came out at 1.4 µg/mL. The molecule also gave an IC50 on Pyruvate kinase of 146 nM.

For `COc1ccc(Br)cc1C(=O)O/N=C(\C)c1cc2ccccc2n1C`, in test [5], the inhibition came to 33%. In the test with Staphylococcus aureus, the “MIC>98” value was >161 µg/mL.

On to `CC(=NNC(=O)c1cc(Br)ccc1O)c1cc2cc(F)c(F)cc2n1C` (mixture of isomers), for which the inhibition in test [1] is -2.4%; in test [2], -8.1%; in test [3], 9%; in test [5], 95.4%. Also, in the test with Staphylococcus aureus, the “MIC>98” value stood at 1.6 µg/mL. On Pyruvate kinase, this molecule displayed a half-maximal inhibitory concentration (IC50) of 61 nM.

For the molecule `C/C(=N\NC(=O)c1cc(C(C)C)cc(C(C)C)c1O)c1cc2ccccc2[nH]1`, the inhibition in test [5] turned out to be 40%.

Consider `COc1cc(O)c(C(=O)N/N=C(\C)c2cc3ccccc3[nH]2)cc1Br`, for which the “MIC>98” value with Staphylococcus aureus is >161 µg/mL. Moreover, at Pyruvate kinase, the IC50 was 324 nM.

Turning to `C/C(=N\NC(=O)c1cc(Br)ccc1O)c1cc2cc(F)c(F)cc2[nH]1`, the “MIC>98” value in the test with Staphylococcus aureus is >82 µg/mL. At Pyruvate kinase, this molecule showed an IC50 of 20 nM.

Regarding `COc1ccc(Br)cc1S(=O)(=O)N/N=C(\C)c1cc2c(F)c(F)ccc2[nH]1`, the inhibition in test [5] amounted to 11%.

Turning to `Cn1c(C=NNC(=O)c2cc(Br)ccc2O)cc2ccccc21` (mixture of isomers), the “MIC>98” value against Staphylococcus aureus is >186 µg/mL. This molecule also had an IC50 at Pyruvate kinase of 3090 nM.

As to `C/C(=N\NC(=O)c1cc(Br)ccc1O)c1cc2cc(I)ccc2[nH]1`, the “MIC>98” value against Staphylococcus aureus was >64 µg/mL. It took 43 nM to reach half-maximal inhibition against Pyruvate kinase (IC50).

As to `C/C(=N\NC(=O)c1cc(Br)ccc1O)c1cc2cc(C(F)(F)F)ccc2[nH]1`, the inhibition in test [5] was found to be 46%.

Regarding `COc1ccc(Br)cc1S(=O)(=O)N/N=C(\C)c1cc2ccccc2[nH]1`, the inhibition in test [5] was 12%.

As for `C/C(=N\NC(=O)c1cc(-c2ccccc2)ccc1O)c1cc2ccccc2[nH]1`, in test [5], the inhibition was determined as 20%.

In the case of `CC(=NNC(=O)c1cc(Br)ccc1O)c1nc2ccccc2n1C` (mixture of isomers), the inhibition was -1.3% in test [1], 0.5% in test [2], 7.1% in test [3] and -3% in test [4]. The “MIC>98” value against Staphylococcus aureus is >194 µg/mL. The molecule also came in with an IC50 at Pyruvate kinase of 227 nM.

On to `C/C(=N\NC(=O)c1ccccc1O)c1cc2ccccc2[nH]1`, for which, in the test with Staphylococcus aureus, the “MIC>98” value worked out at 59 µg/mL (≈ 201 µM). The molecule also registered a concentration for half-maximal inhibition (IC50) at Pyruvate kinase of 8620 nM.

For `C/C(=N\OC(=O)c1cc(Br)ccc1O)c1cc2ccccc2n1C`, the inhibition in test [5] was 34%. Also, the “MIC>98” value against Staphylococcus aureus is >155 µg/mL.

Take `COc1cc(O)c(C(=O)NN=C(C)c2cc3ccccc3n2C)cc1Br` (mixture of isomers): the “MIC>98” value in the test on Staphylococcus aureus is >167 µg/mL. This molecule also gave an IC50 against Pyruvate kinase of 841 nM.
